Screening data from PubChem BioAssay.
MLL AF4-AF9 inh: inhibitors of human MLL-AF4/AF9 interaction; AlphaScreen, biotin-AF4 peptide binding to FLAG-AF9; AID 651704; P42568; 350,000 compounds, 0.47% hits; inhibition, % at 10 µM;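 active = every replicate reaching a set inhibition limit, whatever the replicate mean, cut at about 25% in these data; inconclusive = mean inhibition reaches that limit but some replicates miss it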
RAD54 branch: RAD54 (human) branch migration inhibition; Q92698; RAD54 Holliday junction branch migration, FAM/BHQ fluorescence; inhibition, % at 10.4 µM; 360,000 compounds, 0.14% hits; AID 602329;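 active = mean normalized replicate activity at least 40 and at least half of replicates scoring 40 or more; inconclusive = only one of the two criteria met; inactive = mean below 40 and under half of replicates reaching 40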;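 also: inhibitors cause a drop in the FAM fluorescence signal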
S100A4 MyoIIA: S100A4-myosin IIA interaction inhibition. P26447. S100A4/TAMRA-MyoIIA peptide fluorescence polarization. inhibition, % at 10.7 µM. 360,000 compounds, 0.14% hits;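 active = mean inhibition of at least 70% across replicates, with every replicate also reaching that level; inconclusive = mean inhibition reaches 70% but some replicates fall short; inactive = mean inhibition below 70%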
Target sequence (P26447 whole entry, looked up): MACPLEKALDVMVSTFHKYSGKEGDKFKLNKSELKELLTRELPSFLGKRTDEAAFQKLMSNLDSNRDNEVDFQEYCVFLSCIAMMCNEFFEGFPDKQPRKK
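Test system: S100A4 monomer protein. Medium: HEPES buffer with Ca2+, pH 7.2. Reagent: fluorescent myosin IIA peptide, 5 nM. Compound dosing: single-point compound testing. Timing: 5 min between mix addition and reading. Benchmarks: DMSO neutral and TFP positive wells.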
Casp6 inh: blocks human caspase-6 cleavage activity | P55212 | purified caspase-6, Z-VEID-R110 cleavage fluorescence | inhibition, % at 12.5 µM | 350,000 compounds, 0.53% hits | AID 686996;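 active = mean inhibition across replicates at least about 35%, with every replicate also reaching that limit, limit read from the data; inconclusive = only one of the two criteria met; inactive = neither criterion met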
RAD52 inh: blocks human RAD52 DNA annealing; P43351; recombinant RAD52 DNA annealing, FRET fluorescence; inhibition, % at 18.7 µM; 360,000 compounds, 0.46% hits; AID 651710;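 active = every replicate showing at least 50% inhibition; inconclusive = mean inhibition at least 50% but not in every replicate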
Target sequence (P43351 whole entry, looked up): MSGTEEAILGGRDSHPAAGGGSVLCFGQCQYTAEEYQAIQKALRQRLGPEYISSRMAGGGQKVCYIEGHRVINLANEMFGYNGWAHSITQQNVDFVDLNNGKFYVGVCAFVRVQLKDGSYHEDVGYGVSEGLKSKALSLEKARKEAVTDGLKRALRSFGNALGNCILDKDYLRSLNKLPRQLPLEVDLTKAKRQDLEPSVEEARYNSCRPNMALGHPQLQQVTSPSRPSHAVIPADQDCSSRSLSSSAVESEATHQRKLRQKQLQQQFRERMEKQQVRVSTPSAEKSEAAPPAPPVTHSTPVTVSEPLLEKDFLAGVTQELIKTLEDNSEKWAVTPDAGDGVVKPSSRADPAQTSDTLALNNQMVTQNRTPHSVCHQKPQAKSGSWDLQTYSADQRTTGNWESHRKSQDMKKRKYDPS
XiGFP reactiv: activators of X-chromosome reactivation in mouse fibroblasts. XiGFP mouse fibroblasts, % GFP-positive cells imaging, 3 d; cells co-treated with 5-aza-dC sensitizer; scaled so ellipticine positive control = 100%. activation, % at 7.58 µM. 360,000 compounds, 0.055% hits. AID 743238;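 active = mean normalized replicate activation at least 10% and every replicate at or above 10%; inconclusive = only one of the two criteria met; inactive = mean below 10% and not all replicates reach 10%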
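System: SV40-immortalized XiGFP fibroblast cells, line 68-5-11 / Incubation: 3-day compound exposure, then 15 min fixation at room temperature / Compound: single concentration per compound, delivered by pin transfer / Buffer or medium: DMEM plus 5-aza-dC sensitizer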
Of the large screens only hits and unclear results are named; the others gave an inactive call; ! = not confirmed by another sample. A selection: hits, their analogues and other compounds. The true share with any hit is near 1.3%.

COc1ccccc1CNC(=O)C[C@H]1CC[C@H]2[C@@H](COC[C@H](O)CN2C(=O)Nc2ccc(F)cc2)O1	none
C[C@@H]1CN(C)C(=O)Cc2cc(N(C)C)ccc2O[C@H]1CN(C)C	none (no result: MLL AF4-AF9 inh, RAD54 branch, S100A4 MyoIIA, Casp6 inh, RAD52 inh)
C[C@H]1CN([C@@H](C)CO)C(=O)c2cc(NC(=O)NC3CCCCC3)ccc2O[C@H]1CN(C)C(=O)Nc1ccccc1	none
CN1CCCN(c2ccc([N+](=O)[O-])cc2)CC1	MLL AF4-AF9 inh 28 (no result: RAD54 branch)
COc1ccc(C(=O)N2c3cc4c(cc3C(C)=CC2(C)C)OCO4)cc1	MLL AF4-AF9 inh 32.2 (no result: Casp6 inh, RAD52 inh, XiGFP reactiv)
COc1ccc(Cn2ccnc2)cc1Br	none (no result: MLL AF4-AF9 inh, S100A4 MyoIIA, Casp6 inh, RAD52 inh, XiGFP reactiv)
COCC(=O)N(C)C[C@H]1Oc2cc(C3=CCCC3)ccc2S(=O)(=O)N([C@@H](C)CO)C[C@@H]1C	none
O=c1nc2ccc(Cl)cn2c2ccc(S(=O)(=O)N3CCCCC3)cc12	Casp6 inh 92
CCCN1CCC2(CC1)CN(Cc1ccc3c(c1)OCO3)[C@H](CO)c1[nH]c3cc(OC)ccc3c12	MLL AF4-AF9 inh 30, RAD52 inh 87 (no result: RAD54 branch)
C[C@@H]1CN([C@@H](C)CO)C(=O)c2cccc(NC(=O)c3nc4ccccc4s3)c2O[C@H]1CN(C)C(=O)NC1CCCCC1	none
CC(OC(=O)c1ccc(Br)o1)C(=O)NCC1CCCCC1 (stereo not given)	none
COc1cccc(CN2CC3(C2)[C@H](c2ccccc2)[C@@H](CO)N3Cc2cccc(OC)c2)c1	none (no result: MLL AF4-AF9 inh, RAD54 branch, S100A4 MyoIIA, Casp6 inh, RAD52 inh)
C[C@@H]1CN([C@@H](C)CO)C(=O)c2cc(NC(=O)c3ccncc3)ccc2O[C@@H](C)CCCCO[C@@H]1CN(C)Cc1ccncc1	none
CCCCCCCCCCOC(=O)Cn1c(COc2ccccc2OC)[n+](C)c2ccccc21	RAD52 inh 75.1
C[C@@H]1CN([C@@H](C)CO)C(=O)c2c(c3ccccc3n2C)-c2ccccc2CO[C@H]1CN(C)C(=O)[C@@H](Cc1ccccc1)N(C)C	none
C[C@H](CO)N1C[C@H](C)[C@H](CN(C)Cc2ccc3c(c2)OCO3)OCCCC[C@H](C)Oc2ccc(N(C)C)cc2C1=O	none
CCN(CC(=O)Nc1c(F)cccc1F)C(=O)CNC(=O)c1ccc2ccccc2c1	none
O=C(CSc1nnc(Nc2ccccc2F)s1)NC(=O)CN1CCCC1=O	Casp6 inh 41.8
CCc1ccc2c(c1)C(NC(C)=O)C(=O)N2CCN1CCOCC1 (stereo not given)	Casp6 inh 54
C[C@H](CO)N1C[C@H](C)[C@H](CN(C)Cc2ccncc2)OCCCC[C@H](C)Oc2ccc(N(C)C)cc2C1=O	none
CCCC#Cc1cnc2c(c1)C(=O)N([C@@H](C)CO)C[C@H](C)[C@@H](CN(C)C(=O)CCN1CCCCC1)O2	none
CC1=NN(c2ccccc2)C(=O)C1C(=S)SC1CC(=O)NC1=O (stereo not given)	none (no result: Casp6 inh)
O=C1O[C@H](c2ccccc2)[C@H](c2ccccc2)N2[C@H]1[C@@H](C(=O)N1CCN(c3ncccn3)CC1)[C@]1(C(=O)Nc3ccccc31)[C@H]2c1ccc(O)cc1	none (no result: XiGFP reactiv)
O=C(C[C@H]1CC[C@@H]2[C@H](COC[C@H](O)CN2C(=O)c2ccccc2)O1)Nc1ccc(-c2ccccc2)cc1	none
CCN(CCNCC(O)COCc1ccc(Cl)cc1)c1cccc(C)c1 (stereo not given)	MLL AF4-AF9 inh 29 (no result: RAD54 branch)
COc1cc(C(=O)Nc2ccc3nc(N4CCN(C)CC4)cc(C)c3c2)cc(OC)c1OC	RAD52 inh 56
COc1cc(OC)c(OC)cc1CN1CCSCC1	Casp6 inh 36
CCCOc1ccc2c(c1)C(=NN=C(N)N)c1cc(OCCC)ccc1-2	MLL AF4-AF9 inh 31.7
O=C(O)C1Nc2c(O)cc(Cl)c([N+](=O)[O-])c2C2C=CCC12 (stereo not given)	Casp6 inh 98.5 (no result: RAD54 branch)
Cc1ccc(S(=O)(=O)N2CCCCC2)cc1C(=O)Nc1ccc(S(=O)(=O)Nc2ncccn2)cc1	Casp6 inh 51.1
COc1cccc(NS(=O)(=O)c2ccc3c(c2)NC(=O)CC(=O)N3)c1	Casp6 inh 99.0
CCN(CC(=O)Nc1c(F)cccc1F)C(=O)CNC(=O)c1cccs1	S100A4 MyoIIA 87
CNC[C@H]1Oc2ccc(NS(=O)(=O)c3c(C)noc3C)cc2CC(=O)N([C@H](C)CO)C[C@H]1C	none (no result: MLL AF4-AF9 inh, RAD54 branch, S100A4 MyoIIA, Casp6 inh, RAD52 inh)
C[C@@H]1CCCCO[C@H](CN(C)C(=O)CCC(F)(F)F)[C@@H](C)CN([C@@H](C)CO)C(=O)c2cc(NC(=O)Nc3ccccc3)ccc2O1	none
COc1cccc(S(=O)(=O)N(C)C[C@@H]2Oc3cc(C4=CCCC4)ccc3S(=O)(=O)N([C@H](C)CO)C[C@H]2C)c1	none
CCN1[C@@H]2c3ccc(-c4cccc(C(=O)N(C)C)c4)c(=O)n3C[C@@H]2[C@@H](CO)[C@@H]1C(=O)OC	none
CC(=O)c1sc(C(=O)O)c(-c2ccco2)c1-c1ccco1	Casp6 inh 64 (no result: RAD54 branch)
COc1ccccc1NC(=O)N1CCCCN2[C@H](CO)[C@@H](c3ccc(C#CC4CC4)cc3)[C@H]2C1	MLL AF4-AF9 inh 25.5 (no result: RAD54 branch, XiGFP reactiv)
COc1ccc(/C=N/Nc2cc(N(C)C)nc(N(C)C)n2)cc1	MLL AF4-AF9 inh 28 (no result: RAD54 branch)
O=C(C[C@@H]1CC[C@@H](NC(=O)c2cccnc2)[C@H](CO)O1)NCc1ccc(Cl)c(Cl)c1	none
CC(=NNC(=S)Nc1ccc(C)cc1)c1ccccn1	Casp6 inh 40 (no result: RAD54 branch)
C[C@@H]1CCCCO[C@@H](CN(C)C(=O)NC2CCCCC2)[C@@H](C)CN([C@@H](C)CO)C(=O)c2cc(N(C)C)ccc2O1	none
CC(=O)NC(CCc1ccc(Cl)c(Cl)c1)c1cccc(O)c(=O)c1 (stereo not given)	MLL AF4-AF9 inh 30.4
CC(=O)OC(C)=O	S100A4 MyoIIA 79 (no result: MLL AF4-AF9 inh, XiGFP reactiv)
CC(C)NC(=O)N(C)C[C@H]1Oc2ccccc2CC(=O)N(C)C[C@H]1C	none (no result: MLL AF4-AF9 inh, RAD54 branch, S100A4 MyoIIA, Casp6 inh, RAD52 inh)
CCCCNC(=S)N1CCN(CC)CC1	Casp6 inh 45
